Type in all cases: functional, organism-based
For experiment [1], the species on record is Mus musculus. Nature of the experiment: Uptake of [111In]-labeled compound in heart at 2 hr pi in the presence of […]. The gist of the method: (§1)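 C57 BL/6 female mice, 7–8 weeks old, inoculated s.c. in right flank with 1×10^6 B16/F1 melanoma cells. Used 9–10 days later at tumor weight ~500 mg. […] HPLC-purified 111In-DOTA peptide (neutral pH) given via tail vein, with or without […]. Killed 2 h pi. Tissues weighed and gamma-counted. Uptake expressed as % ID/g.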

The species named for experiment [2] is Mus musculus. As to the kind of experiment: Uptake of [111In]-labeled compound in kidney at 2 hr pi in the absence of […]. The essentials:
as §1

The species entered for experiment [3] is Mus musculus. Nature of the experiment: Uptake of [111In]-labeled compound in kidney at 2 hr pi in the presence of […]. The essentials:
as §1

The species entered for experiment [4] is Mus musculus. As to the kind of experiment: Uptake of [111In]-labeled compound in muscle at 2 h pi in the presence of […]. The settings on record: Muscle tissue. The essentials:
as §1

The species named for experiment [5] is Mus musculus. As to the kind of experiment: Uptake of [111In]-labeled compound in pancreas at 2 hr pi in the presence of 10 mg NDP. The essentials:
as §1

For experiment [6], the species on record is Mus musculus. As to the kind of experiment: Uptake of [111In]-labeled compound in spleen at 2 hr pi in the presence of 10 mg NDP. The gist of the method: as §1
The species entered for experiment [7] is Mus musculus. Nature of the experiment: Uptake of [111In]-labeled compound in tumor at 2 hr pi in the presence of 10 mg NDP. The essentials:
as §1

On to DOTA-ReCCEHdFRWCRPV-NH2, for which the ID/g in the experiment filed under Mus musculus [1] came out at 0.33%; in the experiment filed under Mus musculus [2], 8.72%; in the experiment listed under Mus musculus [3], 11.2%; in the experiment listed under Mus musculus [4] it was 0.18%; in the experiment listed under Mus musculus [5], 0.11%; in the experiment listed under Mus musculus [6], 0.47%. For the same substance, the ID/g in the experiment filed under Mus musculus [7] came out at 1.95%.

Source of the values: ChEMBL document CHEMBL1135742, “Modification of the structure of a metallopeptide: synthesis and biological evaluation of (111)In-labeled DOTA-conjugated rhenium-cyclized alpha-MSH analogues” (J Med Chem, 2002).
